Assay [1] concerns the target Matrix metalloproteinase-9 (Homo sapiens, UniProt P14780). The assay is described as follows: Inhibition of MMP9. The gist of the method: (§1)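 Catalytic domains used at final levels of 85 nM (MMP-1), 24 nM (MMP-2), 18 nM (MMP-9) and 84 nM (MMP-12). Each enzyme was premixed with compound (serial 1:2 dilutions, 150 to 1.2) for 30 min at 37 °C. Substrate was added in 50 mM Hepes with 5 mM CaCl2 and 0.05% w/w Brij-35, pH 7.5, then incubated 30 min. Fluorescence read at ex 328/em 393 nm over 45 min, every 50 s.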

For assay [2], the target named is 72 kDa type IV collagenase (Homo sapiens, UniProt P08253). The experiment in a line: Inhibition of MMP2. The gist of the method:
as §1

The next assay addresses T1, Interstitial collagenase (Homo sapiens, UniProt P03956).
T1 sequence (P03956 whole entry): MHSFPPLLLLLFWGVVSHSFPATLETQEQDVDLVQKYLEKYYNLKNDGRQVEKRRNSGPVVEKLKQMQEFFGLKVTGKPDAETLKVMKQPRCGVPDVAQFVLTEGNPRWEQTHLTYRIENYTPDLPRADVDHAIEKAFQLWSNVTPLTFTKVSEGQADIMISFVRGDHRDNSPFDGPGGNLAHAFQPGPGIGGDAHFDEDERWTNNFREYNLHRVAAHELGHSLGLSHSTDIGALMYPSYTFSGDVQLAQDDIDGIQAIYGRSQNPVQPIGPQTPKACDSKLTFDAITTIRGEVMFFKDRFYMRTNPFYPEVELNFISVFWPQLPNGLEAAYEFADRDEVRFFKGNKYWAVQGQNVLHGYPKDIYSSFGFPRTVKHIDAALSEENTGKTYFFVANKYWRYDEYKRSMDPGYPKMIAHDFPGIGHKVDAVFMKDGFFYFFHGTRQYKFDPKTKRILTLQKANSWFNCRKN
The assay is described as follows: Inhibition of MMP1. The gist of the method:
as §1

Assay [3] has as its target Macrophage metalloelastase (Homo sapiens, UniProt P39900). The assay is described as follows: Inhibition of MMP12. The gist of the method: as §1

Chain of Matrix metalloproteinase-9 (P14780 whole entry, the tested form may be a part): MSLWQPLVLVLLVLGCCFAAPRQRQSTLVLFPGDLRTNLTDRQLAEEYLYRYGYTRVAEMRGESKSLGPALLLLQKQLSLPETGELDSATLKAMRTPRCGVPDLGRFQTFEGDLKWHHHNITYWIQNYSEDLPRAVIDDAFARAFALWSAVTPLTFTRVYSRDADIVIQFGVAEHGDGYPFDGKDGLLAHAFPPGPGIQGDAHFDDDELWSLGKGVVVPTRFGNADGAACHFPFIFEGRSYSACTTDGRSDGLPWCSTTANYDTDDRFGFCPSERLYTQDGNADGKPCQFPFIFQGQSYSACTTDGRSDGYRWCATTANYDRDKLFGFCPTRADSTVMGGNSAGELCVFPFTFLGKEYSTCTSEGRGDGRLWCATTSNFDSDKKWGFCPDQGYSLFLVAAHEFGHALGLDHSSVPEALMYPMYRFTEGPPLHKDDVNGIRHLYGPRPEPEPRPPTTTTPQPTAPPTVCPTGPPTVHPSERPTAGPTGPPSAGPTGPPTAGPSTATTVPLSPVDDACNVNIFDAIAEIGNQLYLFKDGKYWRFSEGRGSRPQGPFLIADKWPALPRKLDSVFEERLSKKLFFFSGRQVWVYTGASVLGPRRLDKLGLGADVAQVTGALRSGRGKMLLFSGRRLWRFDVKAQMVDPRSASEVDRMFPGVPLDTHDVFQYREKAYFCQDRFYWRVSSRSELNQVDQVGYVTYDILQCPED
Chain of Macrophage metalloelastase (P39900 whole entry): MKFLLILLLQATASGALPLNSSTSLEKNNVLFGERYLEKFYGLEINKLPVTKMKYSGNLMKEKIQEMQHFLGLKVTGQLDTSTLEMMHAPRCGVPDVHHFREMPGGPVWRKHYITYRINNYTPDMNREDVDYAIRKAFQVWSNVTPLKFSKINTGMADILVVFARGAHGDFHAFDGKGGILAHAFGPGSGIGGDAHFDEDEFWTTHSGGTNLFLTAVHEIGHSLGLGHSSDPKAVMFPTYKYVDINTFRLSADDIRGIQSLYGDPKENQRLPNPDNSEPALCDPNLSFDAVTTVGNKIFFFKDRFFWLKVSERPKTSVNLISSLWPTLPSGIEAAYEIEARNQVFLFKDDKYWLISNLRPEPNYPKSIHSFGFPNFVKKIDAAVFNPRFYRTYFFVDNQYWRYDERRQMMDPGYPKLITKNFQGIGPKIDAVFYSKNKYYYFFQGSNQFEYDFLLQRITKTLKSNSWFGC
Chain of 72 kDa type IV collagenase (P08253 whole entry): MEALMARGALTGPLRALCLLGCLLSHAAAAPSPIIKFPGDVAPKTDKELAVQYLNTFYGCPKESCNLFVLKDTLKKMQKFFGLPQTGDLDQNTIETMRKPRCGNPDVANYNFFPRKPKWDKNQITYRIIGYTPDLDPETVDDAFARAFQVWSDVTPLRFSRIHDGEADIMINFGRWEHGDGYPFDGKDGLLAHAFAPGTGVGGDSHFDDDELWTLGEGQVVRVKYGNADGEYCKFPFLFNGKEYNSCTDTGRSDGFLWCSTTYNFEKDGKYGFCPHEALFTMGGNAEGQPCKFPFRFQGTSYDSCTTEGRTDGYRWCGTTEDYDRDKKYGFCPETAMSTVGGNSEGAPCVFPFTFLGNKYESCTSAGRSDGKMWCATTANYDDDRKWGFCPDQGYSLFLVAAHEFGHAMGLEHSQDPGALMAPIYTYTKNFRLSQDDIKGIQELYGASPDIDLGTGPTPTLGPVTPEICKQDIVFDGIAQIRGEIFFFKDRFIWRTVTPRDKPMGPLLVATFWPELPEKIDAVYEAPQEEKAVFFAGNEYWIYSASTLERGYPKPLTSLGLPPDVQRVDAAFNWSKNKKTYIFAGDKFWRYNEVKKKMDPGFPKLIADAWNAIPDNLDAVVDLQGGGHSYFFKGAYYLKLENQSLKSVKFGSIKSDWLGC

As usually defined, the IC50 is the midpoint of a concentration-inhibition curve. The low end stands for greater potency, the high end for weaker potency. Consider `O=C(OCc1ccc(C(F)(F)F)cc1)c1cccc(=O)[nH]1`, for which the IC50 in assay [1] is 101 µM; in assay [2], 112 µM; against Interstitial collagenase, 24 µM; in assay [3], 64 µM.
Regarding `C1=C(n2cc(C3=NCCO3)nn2)CCCC1`, the IC50 (in assay [1]; in assay [2]; against Interstitial collagenase; in assay [3]) was more than 150 µM each time.
For the molecule `O=C(OC1CCC1)c1cccc(=O)[nH]1`, the IC50 in assay [1] worked out at 62 µM; in assay [2], 66 µM; against Interstitial collagenase, 25 µM; in assay [3], 51 µM.
For `CCCCCOC(=O)c1cccc(=O)[nH]1` the same measures were 66 µM, 103 µM, 50 µM and 68 µM.
For `O=C(OC1CCC1)c1cccc(S)n1`, the IC50 was 137 µM in assay [1], more than 150 µM in assay [2], 135 µM against Interstitial collagenase and more than 150 µM in assay [3].
`COc1cccc(COC(=O)c2cccc(=O)[nH]2)c1`: the IC50 amounted to 88 µM in assay [1], 70 µM in assay [2], 69 µM against Interstitial collagenase and 69 µM in assay [3].
In the case of `COc1ccc(COC(=O)c2cccc(=O)[nH]2)cc1`, the IC50 in assay [1] was found to be 100 µM; in assay [2], 110 µM; on Interstitial collagenase, 99 µM; in assay [3] it was 105 µM.
Turning to `O=C(Oc1ccc2ccccc2c1)c1cccc(=O)[nH]1`, the IC50 in assay [1] worked out at 103 µM; in assay [2] it was 125 µM; at Interstitial collagenase it was 75 µM; in assay [3], 97 µM.
`O=C(OCc1ccc2c(c1)OCO2)c1cccc(=O)[nH]1`: the IC50 stood at 114 µM in assay [1], 107 µM in assay [2], 128 µM on Interstitial collagenase and 105 µM in assay [3].
As for `O=C(OCCCCOc1ccccc1)c1cccc(=O)[nH]1`, the IC50 in assay [1] came to 94 µM; in assay [2], 90 µM; against Interstitial collagenase, 67 µM; in assay [3] it was 82 µM.
With `O=C(OCc1ccccc1F)c1cccc(=O)[nH]1`, the IC50 in assay [1] amounted to 76 µM; in assay [2], 71 µM; at Interstitial collagenase it was 64 µM; in assay [3], 68 µM.
With `O=C(OCc1ccc(F)cc1)c1cccc(=O)[nH]1`, the IC50 in assay [1] was 3 µM; in assay [2], 71 µM; against Interstitial collagenase it was 23 µM; in assay [3], 65 µM.
Turning to `O=C(OCc1c(F)cccc1F)c1cccc(=O)[nH]1`, the IC50 in assay [1] was 60 µM; in assay [2] it was 66 µM; at Interstitial collagenase, 35 µM; in assay [3], 60 µM.
On to `O=C(OCc1c(F)cc(F)cc1F)c1cccc(=O)[nH]1`, for which the IC50 in assay [1] is 33 µM; in assay [2], 39 µM; at Interstitial collagenase, 16 µM; in assay [3], 31 µM.
As for `Cc1ccc(COC(=O)c2cccc(=O)[nH]2)cc1`, the IC50 was determined as 68 µM in assay [1], 73 µM in assay [2], 65 µM against Interstitial collagenase and 69 µM in assay [3].
For `O=C(OCc1c(F)c(F)c(F)c(F)c1F)c1cccc(=O)[nH]1` the same measures were 69 µM, 64 µM, 19 µM and 63 µM.
As for `O=C(OCc1cccc(Cl)c1)c1cccc(=O)[nH]1`, the IC50 in assay [1] stood at 67 µM; in assay [2] it was 5 µM; on Interstitial collagenase it was 25 µM; in assay [3], 46 µM.
Take `O=C(OCc1cccc(-c2ccccc2)c1)c1cccc(=O)[nH]1`: the IC50 was more than 150 µM in assay [1], 33 µM in assay [2], 42 µM against Interstitial collagenase and 99 µM in assay [3].
For `O=C(OCc1cccc(C(F)(F)F)c1)c1cccc(=O)[nH]1`, in that order: more than 150 µM, more than 150 µM, 28 µM and 82 µM.
For `O=C(OCc1cccc(Oc2ccccc2)c1)c1cccc(=O)[nH]1`, the IC50 was more than 150 µM in assay [1], more than 150 µM in assay [2], 68 µM on Interstitial collagenase and 118 µM in assay [3].
Turning to `O=C(Oc1cccs1)c1cccc(=O)[nH]1`, the IC50 came to 70 µM in assay [1], 73 µM in assay [2], 56 µM against Interstitial collagenase and 65 µM in assay [3].
For `O=C(OCc1ccc(Cl)cc1)c1cccc(=O)[nH]1`, the IC50 in assay [1] came out at 68 µM; in assay [2], 69 µM; on Interstitial collagenase it was 26 µM; in assay [3] it was 47 µM.
Consider `O=C(OCc1ccccc1Br)c1cccc(=O)[nH]1`, for which the concentration for half-maximal inhibition (IC50) came out at 59 µM in assay [1], 57 µM in assay [2], 19 µM on Interstitial collagenase and 44 µM in assay [3].
As for `O=C(OCc1cccc(Br)c1)c1cccc(=O)[nH]1`, the IC50 in assay [1] was 67 µM; in assay [2], 68 µM; on Interstitial collagenase, 22 µM; in assay [3], 31 µM.
Turning to `O=C(OCc1ccc(Br)cc1)c1cccc(=O)[nH]1`, the IC50 in assay [1] worked out at 114 µM; in assay [2] it was 107 µM; against Interstitial collagenase, 81 µM; in assay [3] it was 105 µM.
For `CC(C)=CCOC(=O)c1cccc(=O)[nH]1` the same measures were 69 µM, 72 µM, 37 µM and 67 µM.
For `O=C(OC/C=C/c1ccccc1)c1cccc(=O)[nH]1`, in that order: 73 µM, 90 µM, 86 µM and 70 µM.
Take `O=C(Oc1ccco1)c1cccc(=O)[nH]1`: the IC50 in assay [1] came out at 90 µM; in assay [2], 111 µM; against Interstitial collagenase it was 46 µM; in assay [3], 76 µM.
For `CC#CCOC(=O)c1cccc(=O)[nH]1` the same measures were 68 µM, 70 µM, 50 µM and 71 µM.
For `O=C(OC1CCCCC1)c1cccc(=O)[nH]1`, in that order: 94 µM, 101 µM, 32 µM and 71 µM.
In the case of `O=C(OCCc1ccccc1)c1cccc(=O)[nH]1`, the IC50 in assay [1] came out at 81 µM; in assay [2] it was 69 µM; on Interstitial collagenase it was 47 µM; in assay [3], 68 µM.
For `O=C(OCc1cc(F)c(F)cc1F)c1cccc(=O)[nH]1`, in that order: 67 µM, 86 µM, 30 µM and 56 µM.
For `O=C(Oc1ccsc1)c1cccc(=O)[nH]1`, in that order: 67 µM, 65 µM, 39 µM and 62 µM.
For `O=C(OCc1cccc(F)c1)c1cccc(=O)[nH]1`, the IC50 in assay [1] is 50 µM; in assay [2], 70 µM; against Interstitial collagenase it was 28 µM; in assay [3], 16 µM.
With `O=C(OCc1ccccc1)c1cccc(=O)[nH]1`, the IC50 was found to be 69 µM in assay [1], 65 µM in assay [2], 30 µM against Interstitial collagenase and 69 µM in assay [3].
`O=C(OCc1cc(F)ccc1F)c1cccc(=O)[nH]1`: the IC50 in assay [1] was 85 µM; in assay [2], 70 µM; against Interstitial collagenase it was 70 µM; in assay [3], 100 µM.
As to `O=C(Oc1cccc2ccccc12)c1cccc(=O)[nH]1`, the IC50 in assay [1] was 109 µM; in assay [2], 109 µM; against Interstitial collagenase, 115 µM; in assay [3], 111 µM.
On to `O=C(OCc1cc(F)cc(F)c1)c1cccc(=O)[nH]1`, for which the half-maximal inhibitory concentration (IC50) in assay [1] amounted to 71 µM; in assay [2], 69 µM; at Interstitial collagenase, 41 µM; in assay [3], 20 µM.
Consider `O=C(OCc1ccccc1Cl)c1cccc(=O)[nH]1`, for which the IC50 in assay [1] is 81 µM; in assay [2], 69 µM; on Interstitial collagenase, 51 µM; in assay [3] it was 68 µM.
For `CC(C)OC(=O)c1cccc(S)n1`, in that order: 132 µM, more than 150 µM, 121 µM and 146 µM.
For `O=C(OCCOc1ccccc1)c1cccc(=O)[nH]1` the same measures were 127 µM, more than 150 µM, 59 µM and 79 µM.
`O=C(OC1CCCCC1)c1cccc(S)n1`: the IC50 in assay [1] came to 91 µM; in assay [2], 73 µM; on Interstitial collagenase it was 102 µM; in assay [3] it was 87 µM.

The values above are taken from ChEMBL document CHEMBL1141363, “Synthesis and evaluation of novel heterocyclic MMP inhibitors” (Bioorg Med Chem Lett, 2007).
